Data set [1] concerns Hepatitis B virus. The data set can be described thus: Antiviral activity against HBV infected in human HepG2(2.2.15) cells assessed as decrease in extracellular viral DNA level after 24 hrs by blot hybridization assay. It counts as functional, organism-based. The settings on record: HepG2 2.2.15, 24 h. In short, it runs like this:
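Confluent 2.2.15 cells in RPMI 1640 with 2% FBS got nine consecutive daily doses, with medium replaced daily with drug-containing medium. Six wells per concentration over two replicate plates. Cells were pelleted from the medium, which was kept at 4°C and not frozen. Extracellular HBV DNA was quantified by blot hybridization 24 h after the last dose.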

Data set [2] can be described thus: Cytotoxicity against human HepG2(2.2.15) cells after 24 hrs by neutral red assay. In kind it is cell-based. In short, it runs like this: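 2.2.15 cells, RPMI 1640 with 2% FBS, dosed daily for nine consecutive days. Viability was read by neutral red uptake, absorbance of internalized dye at 510, 24 h after the last treatment, three cultures per concentration.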

The nature of data set [3]: Selectivity index, ratio of CC50 for human HepG2(2.2.15) cells to EC50 for HBV infected in human HepG2(2.2.15) cells. In short, it runs like this:
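Ratio from two 2.2.15 readouts after nine daily doses in RPMI/2% FBS. Extracellular HBV DNA was measured by quantitative blot hybridization and cytotoxicity by neutral red uptake (three cultures per concentration), both 24 h after the final dose.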

Data set [4] has as its system Hepatitis B virus. Description: Antiviral activity against HBV infected in transgenic mouse assessed as decrease in liver viral DNA level at 4 mg/kg, po administered daily for 14 days measured post last dose. In kind it is functional. The settings on record: for ED50: Hepatitis B virus, Liver, 336 h; for ED90: dose 4 mg/kg. In short, it runs like this: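 Homozygous male and female HBV transgenic mice (founder 1.3.32; 22.2 ± 2.8 g) received drug in distilled water by oral gavage, 0.1 ml/10 g, at 7 µmol/kg (4 mg/kg) daily for 14 days. About 0.1 g liver was lysed at necropsy, and DNA was extracted with phenol-chloroform. HBV DNA was measured by qPCR normalized to GAPDH, using duplicate CTs against a dilution standard curve, in relative units/µg cell DNA.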

Data set [5] deals with HepG2. The data set can be described thus: Drug metabolism in human HepG2 cells assessed as unidentified metabolite uptake at 10 uM after 24 hrs. It counts as ADME, cell-based. The settings on record: hepg2, 24 h. In short, it runs like this: (§1)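 Nearly confluent HepG2 flasks got 14C-labeled drug (final 10 µM, 50 mCi/mmol) for 24 h. Cells were washed with cold PBS, lysed in water by two freeze-thaw cycles and sonication, then extracted with cold TCA (8% final) and centrifuged at 4°C. Supernatant was counted and analyzed by SAX ion-exchange HPLC, with metabolites assigned by retention versus reference standards.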

Data set [6] concerns HepG2. Description: Drug metabolism in human HepG2 cells assessed as unidentified metabolite uptake at 10 uM after 48 hrs. In kind it is ADME, cell-based. The conditions noted are these: hepg2, 48 h.
For data set [7], the system named is HepG2. Description: Drug metabolism in human HepG2 cells assessed as HPMPA uptake at 10 uM after 24 hrs. The settings on record: hepg2, 24 h. It counts as ADME, cell-based. In short, it runs like this: as §1
For data set [8], the system named is HepG2. Description: Drug metabolism in human HepG2 cells assessed as HPMPA uptake at 10 uM after 48 hrs. It counts as ADME, cell-based. The settings on record: hepg2, 48 h.
In data set [9] the test system is HepG2. The data set can be described thus: Drug metabolism in human HepG2 cells assessed as HPMPAp uptake at 10 uM after 24 hrs. It counts as ADME, cell-based. The settings on record: hepg2, 24 h. An outline of the steps:
as §1

Data set [10] concerns HepG2. Description: Drug metabolism in human HepG2 cells assessed as HPMPAp uptake at 10 uM after 48 hrs. It counts as ADME, cell-based. The conditions noted are these: hepg2, 48 h.
For data set [11], the system named is HepG2. Description: Drug metabolism in human HepG2 cells assessed as HPMPApp uptake at 10 uM after 24 hrs. In kind it is ADME, cell-based. The conditions noted are these: hepg2, 24 h. In short, it runs like this:
as §1

Data set [12] concerns HepG2. Description: Drug metabolism in human HepG2 cells assessed as HPMPApp uptake at 10 uM after 48 hrs. In kind it is ADME, cell-based. The settings on record: hepg2, 48 h.
In data set [13] the test system is Hepatitis B virus. Description: Antiviral activity against HBV harboring RNA polymerase N236T mutant gene infected in human HuH7 cells assessed as decrease in viral transient transfection […]. The settings on record: Huh-7. It counts as functional, organism-based. An outline of the steps:
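Lamivudine- and adefovir-resistant HBV mutants introduced into Huh7 cells by transient transfection. Compounds were tested in a 5-day assay.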

The subject of data set [14] is Hepatitis B virus. Description: Antiviral activity against wild type HBV infected in human HuH7 cells assessed as decrease in viral transient transfection after 5 days. The settings on record: Huh-7, 5 days.
For data set [15], the system named is Hepatitis B virus. The data set can be described thus: Antiviral activity against HBV harboring RNA polymerase L180M mutant gene infected in human HuH7 cells assessed as decrease in viral transient transfection after 5 days. The conditions noted are these: Huh-7, 5 days.
Data set [16] deals with Hepatitis B virus. Description: Antiviral activity against HBV harboring RNA polymerase M204V mutant gene infected in human HuH7 cells assessed as decrease in viral transient transfection after 5 days. The conditions noted are these: Huh-7, 5 days.
The test system of data set [17] is Hepatitis B virus. The data set can be described thus: Antiviral activity against HBV harboring RNA polymerase M204I mutant gene infected in human HuH7 cells assessed as decrease in viral transient transfection after 5 days. The conditions noted are these: Huh-7, 5 days.
Data set [18] has as its system Hepatitis B virus. Description: Antiviral activity against HBV harboring RNA polymerase L180M/M204V mutant gene infected in human HuH7 cells assessed as decrease in viral transient transfection after 5 days. The settings on record: Huh-7, 5 days.

Consider `CC(C)CCCCCCCCCCCCCCOCCCOP(=O)(O)CO[C@H](CO)Cn1cnc2c(N)ncnc21`, for which, in the data set on Hepatitis B virus [1], the concentration giving a half-maximal response (EC50) is 0.059 µM and the EC90 was found to be 0.181 µM. The compound further showed a CC50 at 24 h in data set [2] of over 300 µM. The “Selectivity Index” value in [3] is over 1657. In the data set on Hepatitis B virus [4], the ED50 came to 0.082 µmol/kg and the ED90 came out at 2.96 µmol/kg.

For `Nc1ncnc2c1ncn2C[C@@H](CO)OCP(=O)(O)O`, the 50% effective concentration (EC50) in the data set on Hepatitis B virus [1] was 1.2 µM. In the data set with Hepatitis B virus [1], the concentration for an effect of 90% (EC90) was determined as 5.05 µM. This compound also displayed a CC50 at 24 h in data set [2] of over 300 µM. In data set [3], the “Selectivity Index” value was over 60. Also, the Drug uptake in the data set on HepG2 [5] turned out to be 33 pmol; in the data set with HepG2 [6], 62 pmol; in the data set with HepG2 [7], 26 pmol; with HepG2 [8], 10 pmol; with HepG2 [9], 27 pmol; in the data set on HepG2 [10], 70 pmol. In addition, the Drug uptake in the data set on HepG2 [11] is on record as 34 pmol; in the data set with HepG2 [12], 13 pmol.

For `CCCCCCCCCCCCCCCCCCOCCOP(=O)(O)CO[C@H](CO)Cn1cnc2c(N)ncnc21`, in the data set on Hepatitis B virus [1], the EC50 was 0.076 µM and the concentration for an effect of 90% (EC90) was found to be 0.211 µM. The same compound displayed a cytotoxic concentration (CC50) at 24 h in data set [2] of over 300 µM. For the same compound, the “Selectivity Index” value in [3] was over 1422. In addition, in the data set on Hepatitis B virus [4], the median effective dose (ED50) was 0.35 µmol/kg and the ED90 is 6.91 µmol/kg.

For `CC(C)(C)C(=O)OCOP(=O)(COCCn1cnc2c(N)ncnc21)OCOC(=O)C(C)(C)C` [ADEFOVIR DIPIVOXIL], the 50% effective concentration (EC50) was 14 µM in the data set on Hepatitis B virus [13]; 2 µM in the data set on Hepatitis B virus [14]; 2.6 µM in the data set on Hepatitis B virus [15]; 1.5 µM in the data set on Hepatitis B virus [16]; 2.4 µM in the data set on Hepatitis B virus [17]; 2.5 µM with Hepatitis B virus [18]. For the same compound, the EC90 with Hepatitis B virus [13] worked out at 52 µM; in the data set with Hepatitis B virus [14] it was 7 µM; with Hepatitis B virus [15], 7.3 µM; in the data set with Hepatitis B virus [16] it was 7.2 µM; with Hepatitis B virus [17], 8 µM; in the data set with Hepatitis B virus [18], 7.6 µM. For the same compound, the 50% effective dose (ED50) with Hepatitis B virus [4] is 0.2 µmol/kg. For the same compound, in the data set with Hepatitis B virus [4], the ED90 amounted to 3.6 µmol/kg.

Regarding `Nc1ccn([C@@H]2CS[C@H](CO)O2)c(=O)n1` [LAMIVUDINE], the 50% effective concentration (EC50) in the data set with Hepatitis B virus [13] is 0.3 µM; with Hepatitis B virus [15] it was 16 µM; in the data set with Hepatitis B virus [16], over 100 µM; with Hepatitis B virus [17], over 100 µM; in the data set with Hepatitis B virus [18] it was over 100 µM. Further, the EC90 in the data set with Hepatitis B virus [13] is 1.5 µM; in the data set on Hepatitis B virus [14] it was 3 µM; in the data set on Hepatitis B virus [15], 41 µM; in the data set with Hepatitis B virus [16], over 100 µM; in the data set with Hepatitis B virus [17], over 100 µM; in the data set with Hepatitis B virus [18] it was over 100 µM.

A word on the EC50: it is the concentration needed to bring the measured effect to its halfway point. As a reminder, the EC90 is the point of the concentration-response curve where the effect stands at 90%. Broadly, the CC50 is the concentration at which the toxic effect on the cells reaches its halfway point. Broadly, the ED50 is the dose that gives a 50% effect, or the effect in half of the subjects.
